# Results reported in ChEMBL document CHEMBL4732114, “Design and structural optimization of novel 2H-benzo[h]chromene derivatives that target AcrB and reverse bacterial multidrug resistance” (Eur J Med Chem, 2021).
# Calls of active or inactive are those of the source. No cut-off for these calls is given here.
# What was measured:
# [1] = molecular target: T1, Multidrug efflux pump subunit AcrB (Escherichia coli (strain K12)) (UniProt P31224); assay: Inhibition of AcrB in multidrug-resistant Escherichia coli BW25113 assessed as potentiation of erythromycin-induced antibacterial activity by measuring erythromycin MIC at 32 ug/ml by checkerboard titration method (reference value: 64 ug/ml); conditions: dose 32.0 µg/ml
# T1 sequence (whole entry): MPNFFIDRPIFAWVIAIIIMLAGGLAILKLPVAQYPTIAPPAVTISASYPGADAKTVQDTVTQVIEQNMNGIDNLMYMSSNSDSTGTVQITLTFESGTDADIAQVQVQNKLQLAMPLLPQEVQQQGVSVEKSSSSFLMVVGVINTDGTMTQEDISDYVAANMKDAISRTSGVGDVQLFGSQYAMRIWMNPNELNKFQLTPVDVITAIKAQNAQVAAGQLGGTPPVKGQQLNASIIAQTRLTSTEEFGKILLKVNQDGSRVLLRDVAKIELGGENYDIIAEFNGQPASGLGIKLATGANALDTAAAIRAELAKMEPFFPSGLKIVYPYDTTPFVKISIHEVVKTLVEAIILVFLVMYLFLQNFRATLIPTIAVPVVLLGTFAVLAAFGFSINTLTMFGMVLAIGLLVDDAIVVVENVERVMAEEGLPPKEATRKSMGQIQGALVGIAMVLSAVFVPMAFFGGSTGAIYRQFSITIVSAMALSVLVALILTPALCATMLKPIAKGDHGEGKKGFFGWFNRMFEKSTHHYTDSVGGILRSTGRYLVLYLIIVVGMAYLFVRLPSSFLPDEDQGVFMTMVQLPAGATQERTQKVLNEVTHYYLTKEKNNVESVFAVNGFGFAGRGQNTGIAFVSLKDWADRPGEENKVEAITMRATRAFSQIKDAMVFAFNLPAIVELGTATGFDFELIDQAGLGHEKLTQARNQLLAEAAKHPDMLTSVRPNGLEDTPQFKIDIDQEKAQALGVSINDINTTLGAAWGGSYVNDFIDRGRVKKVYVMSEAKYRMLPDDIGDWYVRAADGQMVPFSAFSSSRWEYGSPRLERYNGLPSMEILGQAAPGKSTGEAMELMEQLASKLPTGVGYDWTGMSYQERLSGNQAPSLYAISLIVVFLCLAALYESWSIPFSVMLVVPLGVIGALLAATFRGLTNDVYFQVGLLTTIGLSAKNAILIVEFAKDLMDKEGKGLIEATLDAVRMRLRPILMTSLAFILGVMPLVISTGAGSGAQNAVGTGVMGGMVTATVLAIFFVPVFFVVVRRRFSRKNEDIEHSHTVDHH
# [2] = molecular target: T1, Multidrug efflux pump subunit AcrB (Escherichia coli (strain K12)); assay: Inhibition of AcrB in multidrug-resistant Escherichia coli BW25113 assessed as potentiation of tetraphenylphosphonium-induced antibacterial activity by measuring tetraphenylphosphonium MIC at 64 ug/ml by checkerboard titration method (reference value: 1024 ug/ml); conditions: dose 64.0 µg/ml
# [3] = molecular target: T1, Multidrug efflux pump subunit AcrB (Escherichia coli (strain K12)); assay: Inhibition of AcrB in multidrug-resistant Escherichia coli BW25113 assessed as potentiation of chloramphenicol-induced antibacterial activity by measuring chloramphenicol MIC at 32 ug/ml by checkerboard titration method (reference value: 8 ug/ml); conditions: dose 32.0 µg/ml
# [4] = molecular target: T1, Multidrug efflux pump subunit AcrB (Escherichia coli (strain K12)); assay: Inhibition of AcrB in Escherichia coli BW25113 assessed as reduction in glucose-induced nile red efflux at 100 uM preincubated for 15 mins followed by nile red addition and incubated for 3 hrs in shaker in presence of CCCP by fluorimetric analysis; conditions: time 3.25 hrs
# In short: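 Wild-type and AcrB-deleted cells were preloaded with Nile Red, with or without compound. Fluorescence was recorded, and efflux was triggered at 100 s with 0.2% glucose. Traces were compared with the deletion-strain level. Triplicate experiments used different cell batches.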
# [5] = molecular target: T1, Multidrug efflux pump subunit AcrB (Escherichia coli (strain K12)); assay: Inhibition of AcrB in multidrug-resistant Escherichia coli BW25113 assessed as potentiation of levofloxacin-induced antibacterial activity by measuring levofloxacin MIC at 128 ug/ml by checkerboard titration method (reference value: 0.06 ug/ml); conditions: dose 128.0 µg/ml
# [6] = molecular target: T1, Multidrug efflux pump subunit AcrB (Escherichia coli (strain K12)); assay: Inhibition of AcrB in multidrug-resistant Escherichia coli BW25113 assessed as potentiation of tetraphenylphosphonium-induced antibacterial activity by measuring tetraphenylphosphonium MIC at 8 ug/ml by checkerboard titration method (reference value: 1024 ug/ml); conditions: dose 8.0 µg/ml
# [7] = molecular target: T1, Multidrug efflux pump subunit AcrB (Escherichia coli (strain K12)); conditions: Escherichia coli BW25113; dose 8.0 µg/ml
# [8] = molecular target: T1, Multidrug efflux pump subunit AcrB (Escherichia coli (strain K12)); assay: Inhibition of AcrB in multidrug-resistant Escherichia coli BW25113 assessed as potentiation of erythromycin-induced antibacterial activity by measuring erythromycin MIC at 16 ug/ml by checkerboard titration method (reference value: 64 ug/ml); conditions: dose 16.0 µg/ml
# [9] = molecular target: T1, Multidrug efflux pump subunit AcrB (Escherichia coli (strain K12)); conditions: Escherichia coli BW25113; dose 64.0 µg/ml
# [10] = molecular target: T1, Multidrug efflux pump subunit AcrB (Escherichia coli (strain K12)); assay: Inhibition of AcrB in multidrug-resistant Escherichia coli BW25113 assessed as potentiation of tetraphenylphosphonium-induced antibacterial activity by measuring tetraphenylphosphonium MIC at 16 ug/ml by checkerboard titration method (reference value: 1024 ug/ml); conditions: dose 16.0 µg/ml
# [11] = molecular target: T1, Multidrug efflux pump subunit AcrB (Escherichia coli (strain K12)); conditions: Escherichia coli BW25113; dose 128.0 µg/ml
# [12] = molecular target: T1, Multidrug efflux pump subunit AcrB (Escherichia coli (strain K12)); assay: Inhibition of AcrB in multidrug-resistant Escherichia coli BW25113 assessed as potentiation of chloramphenicol-induced antibacterial activity by measuring chloramphenicol MIC at 16 ug/ml by checkerboard titration method (reference value: 8 ug/ml); conditions: dose 16.0 µg/ml
# [13] = molecular target: T1, Multidrug efflux pump subunit AcrB (Escherichia coli (strain K12)); assay: Inhibition of AcrB in multidrug-resistant Escherichia coli BW25113 assessed as potentiation of levofloxacin-induced antibacterial activity by measuring levofloxacin MIC at 32 ug/ml by checkerboard titration method (reference value: 0.06 ug/ml); conditions: dose 32.0 µg/ml
# [14] = molecular target: T1, Multidrug efflux pump subunit AcrB (Escherichia coli (strain K12)); assay: Inhibition of AcrB in multidrug-resistant Escherichia coli BW25113 assessed as potentiation of levofloxacin-induced antibacterial activity by measuring levofloxacin MIC at 8 ug/ml by checkerboard titration method (reference value: 0.06 ug/ml); conditions: dose 8.0 µg/ml
# [15] = molecular target: T1, Multidrug efflux pump subunit AcrB (Escherichia coli (strain K12)); assay: Inhibition of AcrB in multidrug-resistant Escherichia coli BW25113 assessed as potentiation of erythromycin-induced antibacterial activity by measuring erythromycin MIC at 128 ug/ml by checkerboard titration method (reference value: 64 ug/ml); conditions: dose 128.0 µg/ml
# Cell membrane = assay: Induction of inner membrane permeabilization in wild type Escherichia coli BW25113 assessed as perturbation of proton motive force at 128 ug/ml measured after 10 mins in presence of CCCP and glucose by Di0C2(3) probe based fluorescence assay; conditions: escherichia coli bw25113, 10 min, dose 128 µg/ml
# In short: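 Cell suspensions were left untreated or exposed to 8-128 µg/mL compound for 10 min. DiOC₂(3) was then added and fluorescence followed to a plateau. Cells were re-energized with 0.5% glucose, and the rise in fluorescence was read as membrane-potential build-up. CCCP was added last to dissipate the potential.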
SMILES,MIC [1],MIC [2],MIC [3],inhibition [4],MIC [5],MIC [6],MIC [7],MIC [8],MIC [9],MIC [10],MIC [11],MIC [12],MIC [13],MIC [14],MIC [15],Activity (Cell membrane)
Cc1ccccc1COc1cccc2c3c(c(-c4nnco4)cc12)CCC(C)(C)O3,32 µg/mL,512 µg/mL,8 µg/mL,Active,0.06 µg/mL,512 µg/mL,16 µg/mL,64 µg/mL,16 µg/mL,512 µg/mL,16 µg/mL,8 µg/mL,0.06 µg/mL,0.06 µg/mL,16 µg/mL,
CC(C)NCCOc1ccc2c(c1)OC(C)(C)CC2=O,64 µg/mL,1020 µg/mL,8 µg/mL,Active,0.03 µg/mL,1020 µg/mL,16 µg/mL,64 µg/mL,16 µg/mL,1020 µg/mL,16 µg/mL,8 µg/mL,0.03 µg/mL,0.03 µg/mL,64 µg/mL,
COc1cccc(COc2cccc3c4c(c(-c5nnco5)cc23)CCC(C)(C)O4)c1,64 µg/mL,512 µg/mL,8 µg/mL,,0.06 µg/mL,1020 µg/mL,16 µg/mL,64 µg/mL,16 µg/mL,1020 µg/mL,16 µg/mL,8 µg/mL,0.06 µg/mL,0.06 µg/mL,32 µg/mL,Not Active
C=CC(=O)Nc1ccc(COc2cccc3c4c(c(Cn5cnnn5)cc23)CCC(C)(C)O4)cc1,32 µg/mL,1020 µg/mL,4 µg/mL,,0.06 µg/mL,1020 µg/mL,16 µg/mL,64 µg/mL,16 µg/mL,1020 µg/mL,16 µg/mL,8 µg/mL,0.06 µg/mL,0.06 µg/mL,32 µg/mL,Not Active
CC1(C)CCc2c(-c3nnco3)cc3c(OCc4ccc(C#N)cc4)cccc3c2O1,64 µg/mL,512 µg/mL,4 µg/mL,,0.06 µg/mL,1020 µg/mL,16 µg/mL,64 µg/mL,16 µg/mL,1020 µg/mL,16 µg/mL,4 µg/mL,0.06 µg/mL,0.06 µg/mL,32 µg/mL,Not Active
CC1(C)CCc2c(C(=O)O)cc3c(OCc4ccccc4)cccc3c2O1,64 µg/mL,256 µg/mL,8 µg/mL,Active,0.01 µg/mL,1020 µg/mL,16 µg/mL,64 µg/mL,16 µg/mL,1020 µg/mL,16 µg/mL,8 µg/mL,0.06 µg/mL,0.06 µg/mL,32 µg/mL,
CC1(C)CCc2c(C(=O)N3CCOCC3)cc3c(OCc4ccc(C(F)(F)F)cc4)cccc3c2O1,64 µg/mL,512 µg/mL,8 µg/mL,,0.06 µg/mL,512 µg/mL,16 µg/mL,64 µg/mL,16 µg/mL,512 µg/mL,16 µg/mL,8 µg/mL,0.06 µg/mL,0.06 µg/mL,16 µg/mL,
CC1(C)CCc2c(C(=O)N3CCOCC3)cc3c(OCc4ccccc4)cccc3c2O1,64 µg/mL,512 µg/mL,4 µg/mL,Active,0.03 µg/mL,512 µg/mL,16 µg/mL,64 µg/mL,16 µg/mL,512 µg/mL,16 µg/mL,4 µg/mL,0.03 µg/mL,0.03 µg/mL,8 µg/mL,
COc1cccc(COc2cccc3c4c(c(C(=O)N5CCOCC5)cc23)CCC(C)(C)O4)c1,32 µg/mL,256 µg/mL,4 µg/mL,,0.06 µg/mL,512 µg/mL,16 µg/mL,64 µg/mL,16 µg/mL,512 µg/mL,16 µg/mL,4 µg/mL,0.06 µg/mL,0.06 µg/mL,16 µg/mL,
CC1(C)CC(=O)c2ccc(OCC(=O)Nc3ccc(C#N)c(C(F)(F)F)c3)cc2O1,64 µg/mL,256 µg/mL,8 µg/mL,,,1020 µg/mL,16 µg/mL,64 µg/mL,16 µg/mL,1020 µg/mL,16 µg/mL,8 µg/mL,0.06 µg/mL,0.06 µg/mL,,
CC1(C)CCc2c(-c3nnco3)cc3c(OCc4ccccc4)cccc3c2O1,32 µg/mL,512 µg/mL,4 µg/mL,Active,0.06 µg/mL,512 µg/mL,16 µg/mL,64 µg/mL,16 µg/mL,512 µg/mL,16 µg/mL,8 µg/mL,0.06 µg/mL,0.06 µg/mL,16 µg/mL,
CC1CN(C(=O)c2cc3c(OCc4c(Cl)cccc4Cl)cccc3c3c2CCC(C)(C)O3)CC(C)O1 (centres undefined),64 µg/mL,1020 µg/mL,8 µg/mL,Active,0.03 µg/mL,1020 µg/mL,16 µg/mL,64 µg/mL,16 µg/mL,1020 µg/mL,16 µg/mL,8 µg/mL,0.03 µg/mL,0.03 µg/mL,64 µg/mL,
CC1(C)CC(=O)c2ccc(OCCNC3CCCC3)cc2O1,64 µg/mL,512 µg/mL,8 µg/mL,,0.03 µg/mL,512 µg/mL,16 µg/mL,64 µg/mL,16 µg/mL,512 µg/mL,16 µg/mL,8 µg/mL,0.03 µg/mL,0.06 µg/mL,64 µg/mL,
